Reference: ChEMBL document CHEMBL1154251, “Yeast glycogen synthase kinase-3beta pathway inhibitors from an organic extract of Streptomyces sp” (J Nat Prod, 2009)
The source made the active and inactive calls. The calls are words filed in the database; no cut-off is given here.

Key:
[1] = biological target: Glycogen synthase kinase-3 beta (Homo sapiens) (UniProt P49841); assay: Inhibition of GSK3-beta expressed in H10075 yeast assessed as growth inhibition at 20 ug/disk after 72 hrs at 25 degreeC by disc diffusion method
Sequence of Glycogen synthase kinase-3 beta (Homo sapiens) (P49841 whole entry, looked up, the tested form may be a part): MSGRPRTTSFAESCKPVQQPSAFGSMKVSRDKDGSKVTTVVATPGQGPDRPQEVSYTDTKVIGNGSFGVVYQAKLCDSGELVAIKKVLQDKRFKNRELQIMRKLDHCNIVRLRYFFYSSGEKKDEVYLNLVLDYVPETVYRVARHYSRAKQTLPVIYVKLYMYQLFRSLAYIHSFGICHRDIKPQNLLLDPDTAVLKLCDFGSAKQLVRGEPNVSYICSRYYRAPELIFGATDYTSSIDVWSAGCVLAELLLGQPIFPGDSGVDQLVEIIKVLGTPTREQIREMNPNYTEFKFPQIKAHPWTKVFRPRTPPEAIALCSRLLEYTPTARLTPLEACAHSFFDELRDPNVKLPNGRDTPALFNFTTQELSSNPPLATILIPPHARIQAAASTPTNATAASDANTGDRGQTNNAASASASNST
Procedure, shortened: (§1)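 Yeast gsk-3 null strain H10075 (mck1 mds1 mrk1 yol128c disrupted) carrying cloned human GSK-3β on pKT10; grown 2 days at 37 °C in SC minus uracil, then seeded into SC minus uracil agar pH 5.6. Compounds applied on filter disks (20, 10, 5, 2.5 µg per disk); plates incubated 72 h at 25 and 37 °C; zone of inhibition diameter read; duplicate.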

[2] = biological target: Glycogen synthase kinase-3 beta (Homo sapiens) (UniProt P49841); assay: Inhibition of GSK3-beta expressed in H10075 yeast assessed as growth inhibition at 5 ug/disk after 72 hrs at 37 degreeC by disc diffusion method; procedure, shortened: as §1
[3] = biological target: Glycogen synthase kinase-3 beta (Homo sapiens) (UniProt P49841); assay: Inhibition of GSK3-beta expressed in H10075 yeast assessed as growth inhibition at 10 ug/disk after 72 hrs at 24 degreeC by disc diffusion method
[4] = biological target: Glycogen synthase kinase-3 beta (Homo sapiens) (UniProt P49841); assay: Inhibition of GSK3-beta expressed in H10075 yeast assessed as growth inhibition at 5 ug/disk after 72 hrs at 24 degreeC by disc diffusion method
[5] = biological target: Glycogen synthase kinase-3 beta (Homo sapiens) (UniProt P49841); assay: Inhibition of GSK3-beta expressed in H10075 yeast assessed as growth inhibition at 2.5 ug/disk after 72 hrs at 24 degreeC by disc diffusion method
[6] = biological target: Glycogen synthase kinase-3 beta (Homo sapiens) (UniProt P49841); assay: Inhibition of GSK3-beta expressed in H10075 yeast assessed as growth inhibition at 20 ug/disk after 72 hrs at 37 degreeC by disc diffusion method
Procedure, shortened: (§2)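 Yeast gsk-3 null strain H10075 (mck1, mds1, mrk1, yol128c disrupted) carrying pKT10-GSK-3β. Grown 2 days at 37 °C in SC minus uracil broth, then seeded into SC minus uracil agar, pH 5.6. Samples on filter disks, screened at 20 µg/disk, actives retested down to 2.5 µg/disk. Plates held 72 h at both 25 and 37 °C. Zone of inhibition read; duplicates.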

[7] = biological target: Glycogen synthase kinase-3 beta (Homo sapiens) (UniProt P49841); assay: Inhibition of GSK3-beta expressed in H10075 yeast assessed as growth inhibition at 10 ug/disk after 72 hrs at 37 degreeC by disc diffusion method; procedure, shortened: as §2
[8] = biological target: Glycogen synthase kinase-3 beta (Homo sapiens) (UniProt P49841); assay: Inhibition of GSK3-beta expressed in H10075 yeast assessed as growth inhibition at 2.5 ug/disk after 72 hrs at 37 degreeC by disc diffusion method; procedure, shortened: as §1

SMILES	inhibition zone (IZ) [1]	inhibition zone (IZ) [2]	inhibition zone (IZ) [3]	inhibition zone (IZ) [4]	inhibition zone (IZ) [5]	inhibition zone (IZ) [6]	inhibition zone (IZ) [7]	inhibition zone (IZ) [8]
Cn1sc(=O)n(Cc2ccccc2)c1=O	10 mm	9 mm	9 mm	8 mm	inactive	11 mm	10 mm	inactive
CC/C=C(\C)C(=O)CC(O)CC1CC(=O)NC(=O)C1 (stereo not given)	10 mm	30 mm	inactive	inactive	inactive	38 mm	34 mm	28 mm
C[C@@H]1C[C@@H]([C@H](O)CC2CC(=O)NC(=O)C2)C(=O)[C@@H](C)C1	36 mm	48 mm	33 mm	30 mm	25 mm			42 mm
C[C@H]1C[C@H](C)C(=O)[C@@H]([C@H](O)CC2CC(=O)NC(=O)C2)C1	22 mm	15 mm	16 mm	12 mm	inactive	33 mm	25 mm	inactive
